Most compounds without a hit are left out; they make up all but 2.3% or so of the library.
PfHsp90 yeast 2 = growth inhibition of yeast expressing Plasmodium Hsp90; S. cerevisiae expressing PfHsp90, BacTiter-Glo ATP, 48 h; yeast lacking PDR1 and PDR3 efflux regulators; inhibition, % at 9.4 µM; actives 0.32% (n = 310,000); AID 504621;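 active = every replicate shows inhibition above about 80%, whatever the replicate mean, limit read from the data; inconclusive = mean inhibition reaches the set limit but some replicate falls short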
PAX8 reporter = PAX8 transcriptional activity inhibition | inhibition, % at 12.6 µM | RMG-I TPO-luciferase reporter, SteadyGlo, 24 h | actives 1.2% (n = 360,000);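 active = mean replicate inhibition at least 60% with every replicate also reaching 60%; inconclusive = only one of the two criteria is met; inactive = mean below 60% and not all replicates reaching 60%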;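 also: luciferase light reporting Pax8 driven TPO promoter activity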
Rtt109 Vps75 = blocks Candida albicans Rtt109/Vps75 acetyltransferase activity; purified Rtt109/Vps75, ThioGlo CoA-SH fluorescence, 4 h; inhibition, % at 34.9 µM; actives 0.16% (n = 330,000); AID 540336;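 active = inhibition of at least 50% in every replicate; inconclusive = best replicate reaches 50% inhibition but some replicates fall short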
Target sequence (Q5AAJ8 whole entry, looked up): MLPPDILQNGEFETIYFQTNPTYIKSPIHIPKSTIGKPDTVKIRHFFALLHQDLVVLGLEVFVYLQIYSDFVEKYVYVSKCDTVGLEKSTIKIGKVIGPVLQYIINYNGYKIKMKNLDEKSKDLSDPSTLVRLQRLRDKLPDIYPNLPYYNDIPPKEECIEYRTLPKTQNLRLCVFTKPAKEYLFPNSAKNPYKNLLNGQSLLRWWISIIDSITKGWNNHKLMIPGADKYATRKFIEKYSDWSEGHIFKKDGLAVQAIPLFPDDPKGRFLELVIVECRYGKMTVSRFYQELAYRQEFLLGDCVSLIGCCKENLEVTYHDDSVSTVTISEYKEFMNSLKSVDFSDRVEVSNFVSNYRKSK
Env fusion inh = blocks HIV Env-driven cell-cell fusion; inhibition, % at 12.3 µM; HeLa-JRFL Env/CEM21 cell fusion, luciferase; AID 651610; actives 1.1% (n = 360,000);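 active = mean replicate inhibition score of at least 50 and every replicate individually at or above 50; inconclusive = only one of the two criteria met; inactive = mean below 50 and not all replicates reaching 50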
Arrestin-AP2 inh = inhibitors of human beta-arrestin and AP2 interaction; FITC-arrestin peptide / GST-AP2 beads, flow cytometry; AP2 beta2 appendage carries R879A mutation; inhibition, % at 10 µM; actives 0.31% (n = 340,000); AID 504490;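 active = inhibition above a set limit, near 3 SD of compounds lacking own fluorescence, cut at about 54% in these data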
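Assay system: GST-AP2 R879A bound to glutathione beads, E. coli-expressed; Medium: PBS with 0.05% Tween 20 and 0.1% BSA; Also added: fluorescein-tagged arrestin peptide at 50 nM final; Timing: 12 min plus 1 h, RT; Measured by: flow cytometry, FL1 (488/535 nm); Evaluation: percent drop in bead-associated FITC signal.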
Glyco luc inh = N-linked glycosylation inhibition. D54 ERlucT glycosylation luciferase reporter, 24 h; percent of 100 nM tunicamycin response. reporter increase, % at 12.5 µM. actives 0.23% (n = 360,000);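 active = mean luciferase reporter signal, scaled so untreated is 0 and the glycosylation-blocking control 100, at or above a set limit in every replicate; inconclusive = mean reaches the limit but not every replicate does; inactive = mean below the limit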;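 also: luciferase carries N-glycosylation sites so blocking glycosylation raises the light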
Numbers stand for hits; i = inactive; ? = inconclusive; nt = not tested or not shown; [ ] = dose if it differs, or a comment.

SMILES | PfHsp90 yeast 2 | PAX8 reporter | Rtt109 Vps75 | Env fusion inh | Arrestin-AP2 inh | Glyco luc inh
C[C@@H]1CN([C@@H](C)CO)C(=O)c2cc(NS(=O)(=O)c3ccccc3)ccc2O[C@@H](C)CCCCO[C@@H]1CN(C)Cc1ccc(C(F)(F)F)cc1 | nt | 106.2 | nt | i | nt | nt
C[C@@H]1CCCCO[C@@H](CN(C)C(=O)Nc2ccc3c(c2)OCO3)[C@H](C)CN([C@@H](C)CO)C(=O)c2cc(NC(=O)Nc3ccc(C(F)(F)F)cc3)ccc2O1 | nt | nt | nt | i | nt | nt
COc1ccc(NC(=O)Nc2ccc3c(c2)[C@@H]2C[C@@H](CC(=O)N4CCc5ccccc5C4)O[C@H](CO)[C@@H]2O3)cc1 | nt | 71 | nt | i | nt | nt
COc1ccc(CN(C)C[C@@H]2OCCCC[C@@H](C)Oc3ccc(NS(=O)(=O)c4cccs4)cc3C(=O)N([C@@H](C)CO)C[C@H]2C)cc1 | nt | i | nt | i | nt | nt
O=C(Nc1ccc(C(F)(F)F)cc1)Nc1ccc2c(c1)[C@@H]1C[C@H](CC(=O)N3CCc4ccccc4C3)O[C@H](CO)[C@@H]1O2 | nt | 109 | nt | 82[16.7 µM] | nt | nt
O=C1C(Cc2ccccc2)NC(=S)N1Cc1ccccc1 (centres undefined) | i | i | i | i | i | i
COc1ccc(/C=C2\CCCC3C2=NN(C(=O)c2scnc2C)C3c2ccc(OC)c(OC)c2)cc1OC (centres undefined) | i | nt | i | 66 | i | i
Cc1ccccc1S(=O)(=O)N1C[C@@H](O)COC[C@@H]2O[C@H](CC(=O)NCCc3ccccc3)CC[C@H]21 | nt | i | nt | i | nt | nt
C[C@@H]1CN([C@H](C)CO)C(=O)c2cccc(NC(=O)c3ccncc3)c2O[C@@H]1CN(C)Cc1ccc(C(=O)O)cc1 | i | i | i | 114 | i | i
CCOC(=O)COc1ccc(S(=O)(=O)NCc2ccncc2)cc1 | i | nt | i | nt | i | i
Fc1ccc(-n2cc(-c3ccccc3)c3c(N4CCOCC4)ncnc32)cc1 | i | i | i | i | i | i
O=C(C[C@@H]1CC[C@@H]2[C@H](COC[C@H](O)CN2S(=O)(=O)c2cccc(Cl)c2)O1)Nc1ccc(-c2ccccc2)cc1 | nt | 94 | nt | nt | nt | nt
CCOC(=O)c1c(CSc2cccs2)n(C)c2cc(Br)c(O)c(CN(C)C)c12 | i | i | i | 85.4 | i | i
CCOC(=O)/C=C1\Nc2ccccc2SC1=O | i | i | i | 112.9 | i | i
C[C@@H]1CN([C@H](C)CO)C(=O)c2cccc(NC(=O)c3ccncc3)c2O[C@H]1CN(C)CC1CCCCC1 | nt | i | nt | 93[16.7 µM] | nt | nt
COc1ccc(-c2onc3ccc(C(=O)/C=C/N(C)C)cc23)cc1 | i | i | i | i | i | i
Cc1noc(C)c1NC(=O)Nc1cccc2c1O[C@H](CN(C)Cc1ccccc1)[C@@H](C)CN([C@H](C)CO)C2=O | nt | i | nt | i | nt | nt
Oc1cc(OCc2ccccc2)ccc1-c1[nH]ncc1-c1ccccc1 | 105.0 | i | i | i | i | i
O=C1[C@H]2[C@@H](c3ccc(F)cc3)N3C(=O)N(c4cccc(Cl)c4)C(=O)[C@@]3(Cc3ccccc3)[C@H]2C(=O)N1C1CCCCC1 | i | i | i | i | i | 72
CC(C)c1ccc(NC(=O)c2ccccc2NC(=O)C2CC=CCC2C(=O)O)cc1 (centres undefined) | i | i | i | i | i | i
Cc1cc(C)c2nc3nc(C)c(C)cc3c(N)c2c1 | i | i | i | i | i | 95.1
COc1ccc(-c2nn(C)c(=O)c3ccccc23)cc1NC(=O)COc1ccc(C)cc1 | nt | i | i | 57 | i | i
COc1ccc(NC(=O)Nc2ccc3c(c2)CC(=O)N([C@@H](C)CO)C[C@@H](C)[C@@H](CN(C)C(=O)Nc2ccc4c(c2)OCO4)O3)cc1 | nt | i | nt | i | nt | nt
COc1ccc(S(=O)(=O)N(C)C[C@H]2Oc3cc(C4=CCCC4)ccc3S(=O)(=O)N([C@@H](C)CO)C[C@H]2C)cc1 | nt | nt | nt | 69[16.7 µM] | nt | nt
CC(C)C[C@@]12C(=O)N(c3cccc(F)c3)C(=O)N1[C@H](c1ccc(F)cc1)[C@@H]1C(=O)N(C3CCCCC3)C(=O)[C@@H]12 | i | i | i | i | i | i
SMILES | PfHsp90 yeast 2 | PAX8 reporter | Rtt109 Vps75 | Env fusion inh | Arrestin-AP2 inh | Glyco luc inh
COc1ccc(-c2nc3ccccc3n2Cc2ccccc2)cc1 | i | nt | i | nt | i | i
COc1ccc(-c2ccc3c(c2)[C@@H]2[C@@H](CCN2C(=O)NC2CCCCC2)[C@@H](CO)N3C)cc1 | nt | 85 | nt | nt | nt | nt
O=C1C(Cl)=C(Nc2ccccc2)C(=O)c2ccccc21 | i | i | i | i | i | i
Cc1cccc(N2CCN(C(=O)c3[nH]c(C(F)(F)F)nc3-c3ccccc3)CC2)c1C | nt | 77.1 | nt | i | nt | i
O=C(C[C@H]1CC[C@@H]2[C@H](COC[C@@H](O)CN2Cc2ccc(Oc3ccccc3)cc2)O1)N1CCCCC1 | nt | i | nt | nt | nt | nt
Cc1nn(C)cc1NC(=O)C[C@H]1CC[C@H]2[C@@H](COc3ccc(NC(=O)NC(C)C)cc3C(=O)N2C)O1 | nt | i | nt | i | nt | nt
CC1(Cc2ccc(Cl)cc2)C(=O)Nc2ccc(-c3cccnc3)cc21 (centres undefined) | nt | i | nt | 69 | nt | i
C=C1CCc2c([nH]c3ccc(OCC(C)C)cc23)C1=O | i | 111 | i | i | i | i
CN(C)CC(=O)N1[C@@H]2c3ccc(-c4ccc(F)cc4)c(=O)n3C[C@@H]2[C@@H](CO)[C@@H]1C(=O)NC1CCCC1 | nt | i | nt | nt | nt | nt
C[C@@H]1CCCCO[C@@H](CN(C)C(=O)Cc2ccccc2)[C@@H](C)CN([C@@H](C)CO)C(=O)c2cc(NC(=O)Nc3ccc(C(F)(F)F)cc3)ccc2O1 | nt | 79.1 | nt | i | nt | nt
COC1(OC)C(/C=C/c2ccc(C)cc2)C(C#N)(C#N)C1(OC)OC (centres undefined) | nt | 85 | i | i | i | i
COc1ccc(-c2cc(-c3nc4ccccn4c3NCc3ccccc3)ccc2OC)cc1 | i | 102 | i | ? | i | i
O=C(N[C@H]1CC[C@@H](CCNS(=O)(=O)c2ccc(F)cc2)O[C@H]1CO)c1cnccn1 | nt | i | nt | i | nt | nt
CO[C@H]1CN(C)C(=O)c2cc(NC(=O)C3CCOCC3)ccc2OC[C@@H](C)N(CC2CC2)C[C@@H]1C | nt | i | nt | i | nt | nt
O=C1N(CCS(=O)(=O)c2ccccc2)Cc2ccccc2C[C@@]12N=C(c1ccc(OCCCO)cc1)O[C@H]2c1ccccc1 | nt | 94 | nt | i | nt | nt
C[C@H]1CN([C@@H](C)CO)C(=O)Cc2cc(NC(=O)Nc3ccccc3)ccc2O[C@H]1CN(C)Cc1ccc(Oc2ccccc2)cc1 | nt | i | nt | i | nt | nt
CC(=O)N(C)C[C@@H]1Oc2cc(/C=C/c3ccccc3)ccc2S(=O)(=O)N([C@H](C)CO)C[C@H]1C | nt | nt | nt | i | nt | nt
COc1ccc(C=CC(=O)c2c(OC)cc(OC)c(OC)c2O)cc1 | i | i | i | i | i | 29
CCCNC(=O)NC[C@@H]1[C@@H](c2ccc(C3=CCCC3)cc2)[C@@H](CO)N1C(C)=O | nt | i | nt | nt | nt | nt
CCCNC(=O)Nc1ccc2c(c1)C(=O)N(C)C[C@H](OC)[C@H](C)CN(Cc1ccc(-c3ccccn3)cc1)[C@H](C)CO2 | nt | nt | nt | i | nt | nt

Source: PubChem
